ChEMBL document CHEMBL1148835, “Weak base dispiro-1,2,4-trioxolanes: potent antimalarial ozonides” (Bioorg Med Chem Lett, 2007)
In brackets after ≈: the same amount, converted by molar mass.

Assays:
[1] = test system: Plasmodium falciparum; assay: Antimalarial activity against chloroquine-sensitive Plasmodium falciparum NF54; assay type: functional, organism-based
Procedure, shortened: (§1)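 In vitro growth assay using asexual P. falciparum cultures, K1 for line 1 and NF54 for line 2. Each value is the mean of 2–3 determinations. Individual measurements differed by less than 50%.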

[2] = test system: Plasmodium berghei; assay: Antimalarial activity as reduced parasitaemia against Plasmodium berghei infected MORO mice (Mus musculus) at 10 mg/kg peroral dose; assay type: functional; design: scale not given: the % may be the effect or the level left; conditions: route oral
Procedure, shortened: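 Groups of three P. berghei-infected MORO mice were given a single oral 10 mg/kg dose on day 1 post-infection. Read-out was percent reduction in parasitemia on day 3 post-infection.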

[3] = test system: Plasmodium falciparum; assay: Antimalarial activity against chloroquine-resistant Plasmodium falciparum K1; assay type: functional, organism-based; procedure, shortened: as §1
[4] = Biodistribution in Sprague-Dawley rat at 25 mg/kg, iv and 50 mg/kg, po; assay type: ADME, organism-based; conditions: in vivo
Procedure, shortened: (§2)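 Rats were dosed 25 mg/kg IV via a jugular cannula in aqueous citrate buffer, pH 3. Separately, 50 mg/kg was given by oral gavage as a suspension in 0.5% w/v aqueous HPMC. Carotid-cannula serial blood samples were centrifuged immediately and the plasma stored at -80 °C. Plasma was assayed by LC/MS against a calibration curve prepared in plasma. Values are the average of 2–3 determinations.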

[5] = Bioavailability in Sprague-Dawley rat at 25 mg/kg, po; assay type: ADME, organism-based; conditions: in vivo
[6] = target: Voltage-gated inwardly rectifying potassium channel KCNH2 (Homo sapiens, UniProt Q12809); assay: Inhibition of hERG by patch clamp assay; assay type: toxicity
[7] = species on record: Rattus norvegicus; assay: Neurotoxicity in rat; assay type: toxicity, organism-based; conditions: in vivo
Procedure, shortened: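 Five-day toxicity study in male rats with daily oral administration, including observation for signs of neurotoxicity.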

[8] = Half life in Sprague-Dawley rat at 25 mg/kg, iv and 50 mg/kg, po; assay type: ADME, organism-based; conditions: in vivo; procedure, shortened: as §2
[9] = Plasma clearance in Sprague-Dawley rat at 25 mg/kg, iv and 50 mg/kg, po; assay type: ADME, organism-based; procedure, shortened: as §2
[10] = Biodistribution in Sprague-Dawley rat at 4 mg/kg, iv and 10 mg/kg, po; assay type: ADME, organism-based; conditions: in vivo
Procedure, shortened: (§3)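 Rats were dosed 4 mg/kg IV via a jugular cannula fitted the day before, in 40% v/v propylene glycol, 10% v/v ethanol and water. Separately, 10 mg/kg was given by oral gavage as a suspension in 0.5% w/v aqueous HPMC. Serial blood was drawn via a carotid cannula and the plasma stored at -80 °C. Plasma was quantified by LC/MS against a calibration curve prepared in plasma. Values are the average of 2–3 determinations.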

[11] = Half life in Sprague-Dawley rat at 4 mg/kg, iv and 10 mg/kg, po; assay type: ADME, organism-based; conditions: in vivo; procedure, shortened: as §3
[12] = Plasma clearance in Sprague-Dawley rat at 4 mg/kg, iv and 10 mg/kg, po; assay type: ADME, organism-based; procedure, shortened: as §3
[13] = Biodistribution in Sprague-Dawley rat at 10 mg/kg, iv and 50 mg/kg, po; assay type: ADME, organism-based; conditions: in vivo
Procedure, shortened: (§4)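 Rats were dosed 10 mg/kg IV via a jugular cannula in 10% v/v propylene glycol, 10% v/v ethanol and water. Separately, 50 mg/kg was given by oral gavage as a suspension in 0.5% w/v aqueous HPMC. Serial blood was drawn via a carotid cannula and the plasma stored at -80 °C. LC/MS quantification used a calibration curve prepared in plasma. Values are the average of 2–3 determinations.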

[14] = Half life in Sprague-Dawley rat at 10 mg/kg, iv and 50 mg/kg, po; assay type: ADME, organism-based; conditions: in vivo; procedure, shortened: as §4
[15] = Plasma clearance in Sprague-Dawley rat at 10 mg/kg, iv and 50 mg/kg, po; assay type: ADME, organism-based; procedure, shortened: as §4
[16] = Bioavailability in Sprague-Dawley rat at 10 mg/kg, po; assay type: ADME, organism-based; conditions: in vivo; procedure, shortened: as §3

Sequence of Voltage-gated inwardly rectifying potassium channel KCNH2 (Q12809 whole entry): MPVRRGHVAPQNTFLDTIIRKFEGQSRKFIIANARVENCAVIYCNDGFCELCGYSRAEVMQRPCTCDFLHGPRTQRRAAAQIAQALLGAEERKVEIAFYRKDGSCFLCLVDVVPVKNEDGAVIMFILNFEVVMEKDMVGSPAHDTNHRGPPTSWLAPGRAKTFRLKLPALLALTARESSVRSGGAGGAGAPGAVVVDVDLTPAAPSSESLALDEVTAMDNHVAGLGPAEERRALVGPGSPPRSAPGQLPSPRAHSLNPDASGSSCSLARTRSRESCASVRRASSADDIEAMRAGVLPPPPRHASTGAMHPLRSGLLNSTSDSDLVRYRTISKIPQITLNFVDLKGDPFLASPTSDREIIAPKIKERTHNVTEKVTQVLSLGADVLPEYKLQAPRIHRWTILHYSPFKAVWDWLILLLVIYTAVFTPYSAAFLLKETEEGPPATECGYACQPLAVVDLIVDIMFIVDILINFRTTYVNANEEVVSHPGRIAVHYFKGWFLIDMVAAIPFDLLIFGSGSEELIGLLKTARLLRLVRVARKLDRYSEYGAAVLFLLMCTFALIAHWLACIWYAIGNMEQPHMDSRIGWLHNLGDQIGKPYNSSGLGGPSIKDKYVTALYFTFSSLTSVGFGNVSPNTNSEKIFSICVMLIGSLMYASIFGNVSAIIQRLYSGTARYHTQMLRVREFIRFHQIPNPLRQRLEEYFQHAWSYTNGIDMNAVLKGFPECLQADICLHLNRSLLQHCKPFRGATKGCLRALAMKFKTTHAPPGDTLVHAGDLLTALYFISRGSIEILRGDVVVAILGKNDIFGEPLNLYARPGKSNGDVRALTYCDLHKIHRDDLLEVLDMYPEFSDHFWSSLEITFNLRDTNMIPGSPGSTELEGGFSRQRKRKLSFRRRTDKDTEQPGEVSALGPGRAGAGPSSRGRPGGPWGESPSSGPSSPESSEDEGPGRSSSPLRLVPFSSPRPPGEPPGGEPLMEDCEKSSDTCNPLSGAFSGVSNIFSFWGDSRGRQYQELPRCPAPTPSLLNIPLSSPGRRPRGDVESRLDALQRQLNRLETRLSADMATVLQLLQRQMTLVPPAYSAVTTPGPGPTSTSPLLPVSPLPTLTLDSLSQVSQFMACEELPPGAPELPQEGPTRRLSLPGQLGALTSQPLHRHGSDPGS

For `Cc1ccc(S(=O)(=O)O)cc1.N[C@H]1CC[C@]2(CC1)OO[C@]1(O2)C2CC3CC(C2)CC1C3`, the IC50 [1] was 0.31 ng/mL and the Activity [2] was 98%.
Work on `OCC[C@H]1CC[C@]2(CC1)OO[C@]1(O2)C2CC3CC(C2)CC1C3` yielded an IC50 [1] of 0.75 ng/mL (≈ 2.43 nM), an IC50 [3] of 0.3 ng/mL (≈ 0.973 nM) and an Activity [2] of 89%.
`c1cnn(C[C@H]2CC[C@]3(CC2)OO[C@]2(O3)C3CC4CC(C3)CC2C4)c1` gave an IC50 [1] of 1.2 ng/mL (≈ 3.48 nM), an IC50 [3] of 1 ng/mL (≈ 2.9 nM) and an Activity [2] of 78%.
In the case of `c1c[nH]c(C[C@H]2CC[C@]3(CC2)OO[C@]2(O3)C3CC4CC(C3)CC2C4)n1`, the Activity [2] is reported as 71%.
With `C1C2CC3CC1CC(C2)[C@]31OO[C@@]2(CC[C@H](Cc3nnn[nH]3)CC2)O1` the IC50 [1] was 55 ng/mL (≈ 159 nM), the IC50 [3] was 46 ng/mL (≈ 133 nM) and the Activity [2] was 40%.
`NC(=O)c1cn(C[C@H]2CC[C@]3(CC2)OO[C@]2(O3)C3CC4CC(C3)CC2C4)cn1` gave an Activity [2] of 99.76%.
`c1cn(CC[C@H]2CC[C@]3(CC2)OO[C@]2(O3)C3CC4CC(C3)CC2C4)cn1` gave an IC50 [1] of 0.4 ng/mL (≈ 1.12 nM) and an IC50 [3] of 0.44 ng/mL (≈ 1.23 nM).
Work on `NC(=O)CNC[C@H]1CC[C@]2(CC1)OO[C@]1(O2)C2CC3CC(C2)CC1C3` yielded a Vd [4] of 13 L/kg, a bioavailability [5] of 58% and an IC50 [1] of 0.59 ng/mL (≈ 1.68 nM). For the same compound, the IC50 [6] was 2700 nM, the Activity [7] was “Non-toxic” and the IC50 [3] was 0.3 ng/mL (≈ 0.856 nM). It also gave a half-life [8] of 94 min and a clearance [9] of 102 mL/min/kg.
In the case of `O=CN1CCN(C[C@H]2CC[C@]3(CC2)OO[C@]2(O3)C3CC4CC(C3)CC2C4)CC1`, the Activity [2] is reported as 99.01%.
`NS(=O)(=O)c1ccc(N[C@H]2CC[C@]3(CC2)OO[C@]2(O3)C3CC4CC(C3)CC2C4)cc1` showed an IC50 [1] of 3 ng/mL (≈ 6.9 nM), an IC50 [3] of 2.7 ng/mL (≈ 6.21 nM) and an Activity [2] of 99.98%.
With `CC(C)(C)C1CCC2(CC1)OOC1(CCC(CN)CC1)O2.CS(=O)(=O)O` (stereo not drawn) the IC50 [1] was > 100 ng/mL, the IC50 [3] was > 100 ng/mL and the Activity [2] was 0%.
With `CS(=O)(=O)O.NC[C@H]1CC[C@]2(CC1)OOC1(O2)C2CC3CC(C2)CC1C3` (stereo partly drawn) the Vd [4] was 39 L/kg, the bioavailability [5] was 31% and the IC50 [6] was 1800 nM. The Activity [7] was “Non-toxic”, the IC50 [3] was 0.39 ng/mL and the half-life [8] was 150 min. For the same compound, the clearance [9] was 177 mL/min/kg.
`C1C2CC3CC1CC(C2)C31OO[C@]2(CC[C@@H](CNC3CC3)CC2)O1.CS(=O)(=O)O` (stereo partly drawn) showed an IC50 [1] of 0.45 ng/mL and an IC50 [3] of 0.56 ng/mL.
`CS(=O)(=O)O.O=C(O)CNC[C@H]1CC[C@]2(CC1)OOC1(O2)C2CC3CC(C2)CC1C3` (stereo partly drawn) gave an IC50 [1] of 17 ng/mL and an IC50 [3] of 11 ng/mL.
In the case of `CS(=O)(=O)O.NC(=O)CCNC[C@H]1CC[C@]2(CC1)OOC1(O2)C2CC3CC(C2)CC1C3` (stereo partly drawn), the IC50 [1] is reported as 0.91 ng/mL, the IC50 [3] is reported as 0.41 ng/mL and the Activity [2] is reported as 99.92%.
`CC(C)(N)CNC[C@H]1CC[C@]2(CC1)OOC1(O2)C2CC3CC(C2)CC1C3.CS(=O)(=O)O.CS(=O)(=O)O` (stereo partly drawn) gave an IC50 [1] of 0.83 ng/mL and an IC50 [3] of 0.49 ng/mL.
`CN(C)C[C@H]1CC[C@]2(CC1)OOC1(O2)C2CC3CC(C2)CC1C3.CS(=O)(=O)O` (stereo partly drawn) gave an IC50 [1] of 0.75 ng/mL and an IC50 [3] of 0.35 ng/mL.
Compound `CS(=O)(=O)O.c1csc(NC[C@H]2CC[C@]3(CC2)OOC2(O3)C3CC4CC(C3)CC2C4)n1` (stereo partly drawn) has an IC50 [1] of 2.2 ng/mL and an IC50 [3] of 2.3 ng/mL.
For `CS(=O)(=O)O.c1ncn(C[C@H]2CC[C@]3(CC2)OOC2(O3)C3CC4CC(C3)CC2C4)n1` (stereo partly drawn), the IC50 [1] was 1.7 ng/mL and the IC50 [3] was 0.9 ng/mL.
`CS(=O)(=O)O.NOC[C@H]1CC[C@]2(CC1)OOC1(O2)C2CC3CC(C2)CC1C3` (stereo partly drawn) gave an IC50 [1] of 20 ng/mL, an IC50 [3] of 28 ng/mL and an Activity [2] of 47%.
`NC(=O)CN(CC(N)=O)C[C@H]1CC[C@]2(CC1)OO[C@]1(O2)C2CC3CC(C2)CC1C3` gave an IC50 [1] of 2 ng/mL (≈ 4.91 nM), an IC50 [3] of 1.7 ng/mL (≈ 4.17 nM) and an Activity [2] of 86%.
Work on `NC(=O)c1ccc(N[C@H]2CC[C@]3(CC2)OO[C@]2(O3)C3CC4CC(C3)CC2C4)cc1` yielded an IC50 [1] of 1 ng/mL (≈ 2.51 nM), an IC50 [3] of 1.1 ng/mL (≈ 2.76 nM) and an Activity [2] of 99.98%.
Work on `NC(=O)c1cncn1C[C@H]1CC[C@]2(CC1)OO[C@]1(O2)C2CC3CC(C2)CC1C3` yielded an Activity [2] of 99.77%.
Work on `OC[C@H]1CC[C@]2(CC1)OO[C@]1(O2)C2CC3CC(C2)CC1C3` yielded a Vd [10] of 5.3 L/kg, a half-life [11] of 27 min and a clearance [12] of 136 mL/min/kg.
Compound `NS(=O)(=O)c1ccc(NC[C@H]2CC[C@]3(CC2)OO[C@]2(O3)C3CC4CC(C3)CC2C4)cc1` has an Activity [2] of 99.95%.
With `O=C1CN(C[C@H]2CC[C@]3(CC2)OO[C@]2(O3)C3CC4CC(C3)CC2C4)CCN1` the IC50 [1] was 1.8 ng/mL (≈ 4.78 nM) and the IC50 [3] was 1.3 ng/mL (≈ 3.45 nM).
With `CCOC(=O)NC[C@H]1CC[C@]2(CC1)OO[C@]1(O2)C2CC3CC(C2)CC1C3` the IC50 [1] was 0.56 ng/mL (≈ 1.53 nM).
With `Cl.c1cn(C[C@H]2CC[C@]3(CC2)OO[C@]2(O3)C3CC4CC(C3)CC2C4)cn1` the IC50 [1] was 1.1 ng/mL, the Vd [13] was 4.1 L/kg and the Activity [7] was “Non-toxic”. For the same compound, the half-life [14] was 47 min, the clearance [15] was 60.1 mL/min/kg and the IC50 [3] was 1.3 ng/mL. It also gave a bioavailability [16] of 36%.
In the case of `Cl.NCC[C@H]1CC[C@]2(CC1)OO[C@]1(O2)C2CC3CC(C2)CC1C3`, the IC50 [1] is reported as 0.48 ng/mL and the IC50 [3] is reported as 0.15 ng/mL.
